Reference: ChEMBL document CHEMBL1155041, “Discovery of N-(2-aminophenyl)-4-[(4-pyridin-3-ylpyrimidin-2-ylamino)methyl]benzamide (MGCD0103), an orally active histone deacetylase inhibitor” (J Med Chem, 2008)
pEC50, pIC50: −log10 of the molar value. Where a name gives a salt, the structure may show the parent alone. Calls of active or inactive are those of the source. The rule behind the calls is not given here.

How the values were obtained:
SW48 [1] = experiment: Antitumor activity against human SW48 cells xenografted in CD1 nude mouse at 60 mg/kg/day, po; type: functional; conditions: read-out: TGI
How it was run: (§1)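 Tumors were started from about 2 million cells injected sc into the flank of female CD-1 nude mice aged 8-10 weeks, then serially passaged at least three times. About 30 mg fragments were implanted sc under anesthesia. Dosing was oral, daily, as a solution in PBS acidified with 0.1 N HCl. Tumor volume and body weight were measured three times weekly for ≥2 weeks, with 6-8 animals per group and Student's t-test.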

SW48 [2] = experiment: Antitumor activity against human SW48 cells xenografted in CD1 nude mouse at 90 mg/kg/day, po; type: functional; conditions: read-out: TGI; how it was run: as §1
SW48 [3] = experiment: Antitumor activity against human SW48 cells xenografted in CD1 nude mouse at 120 mg/kg/day, po; type: functional; conditions: read-out: TGI; how it was run: as §1
HCT-116 [4] = experiment: Induction of apoptosis in HCT116 cells at 1 uM; type: functional, cell-based; conditions: Homo sapiens
How it was run: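 Apoptosis was measured in HCT116 cells with a cell-death detection ELISA (nucleosome release), read at 405 nm with a 490 nm reference. Scored positive/negative at 1 µM.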

Histone deacetylase 11 = biological target: T1, Histone deacetylase 11 (Homo sapiens, UniProt Q96DB2); experiment: Inhibition of human recombinant HDAC11 homogeneous fluorescence release assay
T1 sequence (Q96DB2 whole entry): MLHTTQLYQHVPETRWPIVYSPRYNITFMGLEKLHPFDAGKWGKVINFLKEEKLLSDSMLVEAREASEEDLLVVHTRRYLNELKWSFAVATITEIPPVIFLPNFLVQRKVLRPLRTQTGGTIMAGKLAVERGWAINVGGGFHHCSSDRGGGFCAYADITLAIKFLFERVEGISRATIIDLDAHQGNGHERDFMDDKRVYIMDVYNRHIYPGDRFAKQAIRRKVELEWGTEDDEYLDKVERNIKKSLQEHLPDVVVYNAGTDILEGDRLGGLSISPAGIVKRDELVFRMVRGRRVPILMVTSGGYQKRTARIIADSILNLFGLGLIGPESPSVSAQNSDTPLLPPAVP
How it was run: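 Boc-Lys(ε-Ac)-AMC substrate then added at 37 °C, with isotype-specific substrate level and time. Trypsin 20 min at RT releases fluorophore, read ex 360/em 470 nm. IC50 from dose-response curves, 6-21 independent experiments.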

HCT-116 [5] = experiment: Antiproliferative activity against human HCT116 cells after 72 hrs by MTT assay; conditions: HCT-116, 72 h
A549 [6] = experiment: Antiproliferative activity against human A549 cells after 72 hrs by MTT assay; conditions: A549, 72 h
DU-145 [7] = experiment: Antiproliferative activity against human Du145 cells after 72 hrs by MTT assay; type: functional, cell-based; conditions: DU-145, 72 h
How it was run: (§2)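 Cells (HMEC from a commercial source, others from ATCC) cultured per vendor instructions, exposed to a range of concentrations for 72 h at 37 °C, 5% CO2. MTT at 0.5 mg/mL final for 4 h, then DMF/SDS solubilization overnight, absorbance at 570 nm with 630 nm reference. OD converted to cell number via a growth curve. IC50 is the concentration giving 50% of DMSO-control cell number. At least three independent experiments.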

HMEC = experiment: Antiproliferative activity against HMEC after 72 hrs by MTT assay; type: functional, cell-based; conditions: Homo sapiens; how it was run: as §2
T-24 = experiment: Induction of H3 histone acetylation in human T24 cells relative to MS275; type: functional, cell-based
How it was run: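 Histones were acid-extracted (H2SO4, then acetone precipitation) from treated cells. In the ELISA, 2 µg of histones went onto anti-histone-coated plates and were probed with anti-acetyl-H3 (1:1000). Signal was normalized to total H3 measured on 0.5 µg with anti-H3.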

HCT-116 [8] = experiment: Induction of p21cip/waf1 protein expression in human HCT116 cells relative to MS275; type: functional, cell-based
HCT-116 [9] = experiment: Cell cycle arrest in human HCT116 cells assessed as accumulation at G2/M phase; type: functional, cell-based
How it was run: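 Cells treated for 16 h, fixed in 70% ethanol at -20 °C, RNase-treated and stained with propidium iodide (50 µg/mL). DNA content measured by flow cytometry to score G2/M accumulation. EC50 derived.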

[10] = Half life in CD1 mouse at 2.5 to 15 mg/kg, iv; type: ADME, organism-based; set-up: dose 2.5-15 mg/kg, route intravenous; conditions: in vivo
How it was run: (§3)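 Female CD-1 mice, female Sprague-Dawley rats and male beagle dogs were dosed iv or orally. Vehicles: mice, 0.05-0.1 N HCl in saline for both routes. Rats, 0.02-0.1 N HCl in saline iv; for po, HCl/saline with 0.5% HPMC and 0.01% Tween-80, or 0.5% CMC in 50 mM acetate pH 4.0. Dogs, HCl/saline with 40% PEG400 iv; for po, HCl/saline ±PEG400 or 0.5% hydroxyethylcellulose in pH 4.0 acetate. Plasma was collected over time and analyzed by LC-MS/MS.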

Mus musculus [11] = experiment: Volume of distribution in CD1 mouse at 2.5 to 15 mg/kg, iv and po; type: ADME, organism-based; set-up: dose 2.5-15 mg/kg, route oral; conditions: in vivo; how it was run: as §3
[12] = Tmax in CD1 mouse at 2.5 to 15 mg/kg, po; type: ADME, organism-based; set-up: dose 2.5-15 mg/kg, route oral; conditions: in vivo; how it was run: as §3
Mus musculus [13] = experiment: Cmax in CD1 mouse at 2.5 to 15 mg/kg, po; type: ADME, organism-based; set-up: dose 2.5-15 mg/kg, route oral; conditions: in vivo; how it was run: as §3
[14] = Oral bioavailability in CD1 mouse at 2.5 to 15 mg/kg; type: ADME, organism-based; conditions: in vivo
How it was run: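 Female CD-1 mice dosed iv 2.5-15 mg/kg and orally 2.5-15 mg/kg. Both routes used 0.05-0.1 N HCl in saline. Plasma collected at various time points and analysed by HPLC-MS/MS. Bioavailability taken from oral versus iv exposure.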

[15] = Half life in Sprague-Dawley rat at 2.5 to 5 mg/kg, iv; type: ADME, organism-based; set-up: dose 2.5-5 mg/kg, route intravenous; conditions: in vivo; how it was run: as §3
[16] = Clearance in Sprague-Dawley rat at 2.5 to 5 mg/kg, iv and 2.5 to 50 mg/kg, po; type: ADME, organism-based; conditions: in vivo; how it was run: as §3
[17] = Volume of distribution at steady state in Sprague-Dawley rat at 2.5 to 5 mg/kg, iv and 2.5 to 50 mg/kg, po; type: ADME, organism-based; conditions: in vivo, read-out: Vdss; how it was run: as §3
[18] = Tmax in Sprague-Dawley rat at 2.5 to 50 mg/kg, po; type: ADME, organism-based; set-up: dose 2.5-50 mg/kg, route oral; conditions: in vivo; how it was run: as §3
Rattus norvegicus = experiment: Cmax in Sprague-Dawley rat at 2.5 to 50 mg/kg, po; type: ADME, organism-based; set-up: dose 2.5-50 mg/kg, route oral; conditions: in vivo; how it was run: as §3
[19] = Oral bioavailability in Sprague-Dawley rat at 2.5 to 50 mg/kg; type: ADME, organism-based; conditions: in vivo
How it was run: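 Female Sprague-Dawley rats dosed iv 2.5-5 mg/kg in 0.02-0.1 N HCl/saline. Oral doses of 2.5-50 mg/kg were given either in 0.02-0.1 N HCl/saline with 0.5% HPMC and 0.01% Tween-80, or in 0.5% CMC in 50 mM acetate pH 4.0. Plasma sampled at various time points and analysed by HPLC-MS/MS.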

[20] = Half life in Beagle dog at 10 mg/kg, iv; type: ADME, organism-based, Canis lupus familiaris; set-up: dose 10 mg/kg, route intravenous; conditions: in vivo; how it was run: as §3
[21] = Clearance in Beagle dog at 10 mg/kg, iv and 7 to 30 mg/kg, po; type: ADME, organism-based, Canis lupus familiaris; conditions: in vivo; how it was run: as §3
[22] = Volume of distribution at steady state in Beagle dog at 10 mg/kg, iv and 7 to 30 mg/kg, po; type: ADME, organism-based, Canis lupus familiaris; conditions: in vivo, read-out: Vdss; how it was run: as §3
[23] = Tmax in Beagle dog at 7 to 30 mg/kg, po; type: ADME, organism-based, Canis lupus familiaris; set-up: dose 7-30 mg/kg, route oral; conditions: in vivo; how it was run: as §3
Canis familiaris = experiment: Cmax in Beagle dog at 7 to 30 mg/kg, po; type: ADME, organism-based, Canis lupus familiaris; set-up: dose 7-30 mg/kg, route oral; conditions: in vivo; how it was run: as §3
[24] = Oral bioavailability in Beagle dog at 7 to 30 mg/kg; type: ADME, organism-based, Canis lupus familiaris; conditions: in vivo; how it was run: as §3
A-431 [25] = experiment: Antitumor activity against human A431 cells xenografted in CD1 nude mouse at 60 mg/kg/day, po; type: functional; conditions: read-out: TGI; how it was run: as §1
A-431 [26] = experiment: Antitumor activity against human A431 cells xenografted in CD1 nude mouse at 90 mg/kg/day, po; type: functional; conditions: read-out: TGI; how it was run: as §1
A549 [27] = experiment: Antitumor activity against human A549 cells xenografted in CD1 nude mouse at 40 mg/kg/day, po; type: functional; conditions: read-out: TGI; how it was run: as §1
A549 [28] = experiment: Antitumor activity against human A549 cells xenografted in CD1 nude mouse at 60 mg/kg/day, po; type: functional; conditions: read-out: TGI; how it was run: as §1
DU-145 [29] = experiment: Antitumor activity against human DU145 cells xenografted in CD1 nude mouse at 40 mg/kg/day, po; type: functional; conditions: read-out: TGI; how it was run: as §1
DU-145 [30] = experiment: Antitumor activity against human DU145 cells xenografted in CD1 nude mouse at 70 mg/kg/day, po; type: functional; conditions: read-out: TGI; how it was run: as §1
DU-145 [31] = experiment: Antitumor activity against human DU145 cells xenografted in CD1 nude mouse at 80 mg/kg; type: functional; conditions: read-out: TGI; how it was run: as §1

Nc1ccccc1NC(=O)c1ccc(CNc2nccc(-c3cccnc3)n2)cc1 [MOCETINOSTAT DIHYDROBROMIDE]
inhibition in vivo at 60 mg/kg/day (SW48 [1]): 64%
inhibition in vivo at 90 mg/kg/day (SW48 [2]): 70%
inhibition in vivo at 120 mg/kg/day (SW48 [3]): 93%

Nc1ccccc1NC(=O)c1ccc(CNc2nccc(-c3cccnc3)n2)cc1
Activity (HCT-116 [4]): Active

Nc1ccccc1NC(=O)c1ccc(CNc2nccc(-c3cccnc3)n2)cc1 [MOCETINOSTAT]
pIC50 (Histone deacetylase 11): 6.23
pIC50 (HCT-116 [5]): 6.54
pIC50 (A549 [6]): 6.05
pIC50 (DU-145 [7]): 6.17
pIC50 (HMEC): 4.70
pEC50 (T-24): 5.86
pEC50 (HCT-116 [8]): 6.35
pEC50 (HCT-116 [9]): > 6.00
half-life [10]: 36 min
Vdss (Mus musculus [11]): 0.35 L/kg
Tmax [12]: 15 min
Cmax normalised (Mus musculus [13]): 0.086 µM/mg/kg
bioavailability [14]: 12%
half-life [15]: 42 min
clearance [16]: 28.3 mL/min/kg
Vd [17]: 0.91 L/kg
Tmax [18]: 35.4 min
Cmax normalised (Rattus norvegicus): 0.3 µM/mg/kg
bioavailability [19]: 47%
half-life [20]: 78 min
clearance [21]: 33.3 mL/min/kg
Vd [22]: 0.8 L/kg
Tmax [23]: 17.4 min
Cmax normalised (Canis familiaris): 0.0029 µM/mg/kg
bioavailability [24]: 1%
inhibition in vivo at 60 mg/kg/day (A-431 [25]): 30%
inhibition in vivo at 90 mg/kg/day (A-431 [26]): 64%
inhibition in vivo at 40 mg/kg/day (A549 [27]): 56%
inhibition in vivo at 60 mg/kg/day (A549 [28]): 73%
inhibition in vivo at 40 mg/kg/day (DU-145 [29]): 4%
inhibition in vivo at 70 mg/kg/day (DU-145 [30]): 47%
inhibition in vivo at 80 mg/kg (DU-145 [31]): 82%
